Assay results: publication PMC7159910 (Science Advances, 2020)

Assays:
[1] = system: PHF20L1 expression in MDA-MB-231 cells; experiment: Western blotting of PHF20L1 in cells exposed to CoCl2; format: cell-based, human; conditions: MDA-MB-231 cells exposed to CoCl2
Procedure, shortened: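 MDA-MB-231 cells, grown in L-15 medium with 10% FBS at 37°C without CO2, treated with CoCl2 as hypoxia mimic; lysates immunoblotted for PHF20L1 and for HIF1α as hypoxia marker.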

[2] = target: PHF20L1 TUDOR domain; experiment: ITC

Kd [2] [µM] | Compound | induction of PHF20L1 protein by hypoxia activator [1]
– | [Cl][Co][Cl] [CoCl2, cobalt chloride] | PHF20L1 was indeed induced
73.6 | H3K27me2 peptide (ITC) | –
